Measured values as given in ChEMBL document CHEMBL1133676, “Synthesis and hypolipidemic and antiplatelet activities of alpha-asarone isomers in humans (in vitro), mice (in vivo), and rats (in vivo)” (2000).

Key:
Assay type in all cases: functional
Rattus norvegicus [1] = species on record: Rattus norvegicus; experiment: HDL (high density lipoproteins) cholesterol level in Wistar male rats
Outline: (§1)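 Agents in oil (5 mL/kg) were given once daily by gastric intubation. Doses were 80 mg/kg for test agents and 150 mg/kg for the positive control; chow-fed and vehicle-oil groups served as controls. After a 16 h fast and ether anesthesia, ocular-puncture blood was drawn. Serum lipids were measured by kit spectrophotometry; Student's t-test, n = 9–10.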

Rattus norvegicus [2] = species on record: Rattus norvegicus; experiment: LDL (low density lipoproteins) cholesterol level in Wistar male rats
Outline: (§2)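 Compounds in oil (5 mL/kg) were given by gastric intubation once daily, at 80 mg/kg or 150 mg/kg for clofibrate. Rats were then fasted 16 h […], and serum lipids were measured spectrophotometrically with kits; Student's t-test.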

Rattus norvegicus [3] = species on record: Rattus norvegicus; experiment: Cholesterol level in Wistar male rats; outline: as §1
Rattus norvegicus [4] = species on record: Rattus norvegicus; experiment: Triglyceride level in Wistar male rats; outline: as §1
Mus musculus [5] = experiment: Effect on acute pulmonary thromboembolism in mice at 100 mg/kg expressed as no. of killed or paralyzed to no. of tested observed after 10 min
Outline: (§3)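 Male Swiss mice (29.4 ± 2.6 g) were given a single ip dose 1 h before a rapid tail-vein injection of collagen (25 μg/mouse) plus epinephrine (27 μg/mouse) in 0.154 M NaCl. Vehicles were miglyol 812 for asarones, or DMSO with Sörensen phosphate buffer pH 7.0 for ketorolac, at 0.1 mL/10 g. Death or paralysis was scored within 10 min; controls received vehicle only; χ² test.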

Mus musculus [6] = experiment: Effect on acute pulmonary thromboembolism in mice at 100 mg/kg
Outline: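 Male Swiss mice (29.4 ± 2.6 g) received a single ip dose 1 h before a rapid tail-vein injection of collagen (25 μg/mouse) plus epinephrine (27 μg/mouse) in 0.154 M NaCl. Asarones were given in miglyol 812, and ketorolac in DMSO/Sörensen phosphate buffer pH 7.0, at 0.1 mL/10 g. Death or paralysis was scored within 10 min and reported as % protected versus vehicle controls; χ² test.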

Rattus norvegicus [7] = experiment: HDL (high density lipoproteins) cholesterol level in Wistar male rats at a dose of 80 mg/kg; outline: as §1
Rattus norvegicus [8] = experiment: LDL (low density lipoproteins) cholesterol level in Wistar male rats at a dose of 80 mg/kg; outline: as §2
Rattus norvegicus [9] = experiment: Total cholesterol level in Wistar male rats administered at a dose of 80 mg/kg; outline: as §1
Rattus norvegicus [10] = experiment: Triglyceride level in Wistar male rats administered at a dose of 80 mg/kg; outline: as §1
Rattus norvegicus [11] = experiment: HDL (high density lipoproteins) cholesterol level in Wistar male rats at 150 mg/kg; outline: as §1
Rattus norvegicus [12] = experiment: LDL (low density lipoproteins) cholesterol level in Wistar male rats at 150 mg/kg; outline: as §2
Rattus norvegicus [13] = experiment: Triglyceride level in Wistar male rats at a dose of 150 mg/kg; outline: as §1
Rattus norvegicus [14] = experiment: Total cholesterol level in Wistar male rats at a dose of 150 mg/kg; outline: as §1
Homo sapiens [15] = species on record: Homo sapiens; experiment: In vitro inhibition of human platelet aggregation induced by 10 uM ADP after incubation at 100 uM
Outline: (§4)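 Born turbidimetric assay in citrated platelet-rich plasma from healthy male volunteers, with platelet-poor plasma set as 100% transmission. Agents in 95% ethanol were preincubated with PRP for 2 min at 37 °C, stirred at 1000 rpm.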

Homo sapiens [16] = species on record: Homo sapiens; experiment: In vitro inhibition of human platelet aggregation induced by 10 uM ADP after incubation at 150 uM; outline: as §4
Homo sapiens [17] = species on record: Homo sapiens; experiment: In vitro inhibition of human platelet aggregation induced by 10 uM ADP after incubation at 200 uM; outline: as §4
Homo sapiens [18] = species on record: Homo sapiens; experiment: In vitro inhibition of human platelet aggregation induced by 10 uM ADP after incubation at 250 uM; outline: as §4
Mus musculus [19] = experiment: Effect on acute pulmonary thromboembolism in mice at 25 mg/kg expressed as no. of killed or paralyzed to no. of tested observed after 10 min
Mus musculus [20] = experiment: Effect on acute pulmonary thromboembolism in mice at 25 mg/kg
Rattus norvegicus [21] = experiment: Total cholesterol level in Wistar male rats at a dose of 80 mg/kg; outline: as §2
Rattus norvegicus [22] = experiment: Triglyceride level in Wistar male rats at a dose of 80 mg/kg; outline: as §2
Homo sapiens [23] = species on record: Homo sapiens; experiment: In vitro inhibition of human platelet aggregation induced by 10 uM ADP after incubation at 300 uM; outline: as §4
Mus musculus [24] = experiment: Effect on acute pulmonary thromboembolism in mice at 50 mg/kg expressed as no. of killed or paralyzed to no. of tested observed after 10 min; outline: as §3
Mus musculus [25] = experiment: Effect on acute pulmonary thromboembolism in mice at 50 mg/kg; outline: as §3

Compound	No. of killed or paralyzed (Mus musculus [5])	Protected (Mus musculus [6]) [%]	HDL cholesterol (Rattus norvegicus [7]) [mg/dL]	LDL cholesterol (Rattus norvegicus [8]) [mg/dL]	Total cholesterol (Rattus norvegicus [9]) [mg/dL]	Triglyceride level (Rattus norvegicus [10]) [mg/dL]	further results
CC(C)CCC[C@@H](C)[C@H]1CC[C@H]2[C@@H]3CC=C4C[C@@H](O)CC[C@]4(C)[C@H]3CC[C@]12C [CHOLESTEROL]	–	–	–	–	–	–	HDL cholesterol (Rattus norvegicus [1]): 29 mg/dL; LDL cholesterol (Rattus norvegicus [2]): 43.2 mg/dL; Total cholesterol (Rattus norvegicus [3]): 111 mg/dL; Triglyceride level (Rattus norvegicus [4]): 125 mg/dL
O=C(c1ccccc1)c1ccc2n1CCC2C(=O)O (configuration not stated) [KETOROLAC]	16	33	–	–	–	–	–
C/C=C/c1cc(OC)cc(OC)c1OC.CC(C)CCC[C@@H](C)[C@H]1CC[C@H]2[C@@H]3CC=C4C[C@@H](O)CC[C@]4(C)[C@H]3CC[C@]12C	–	–	39.2	35.8	97.9	140	–
CC(C)CCC[C@@H](C)[C@H]1CC[C@H]2[C@@H]3CC=C4C[C@@H](O)CC[C@]4(C)[C@H]3CC[C@]12C.CCOC(=O)C(C)(C)Oc1ccc(Cl)cc1 [CLOFIBRATE + CHOLESTEROL]	–	–	–	–	–	–	HDL cholesterol (Rattus norvegicus [11]): 22.1 mg/dL; LDL cholesterol (Rattus norvegicus [12]): 46.1 mg/dL; Triglyceride level (Rattus norvegicus [13]): 91.6 mg/dL; Total cholesterol (Rattus norvegicus [14]): 85.8 mg/dL
CC(=O)Oc1ccccc1C(=O)O [ASPIRIN]	–	–	–	–	–	–	Inhibition (Homo sapiens [15]): 31.2%; Inhibition (Homo sapiens [16]): 37.1%; Inhibition (Homo sapiens [17]): 48.5%; Inhibition (Homo sapiens [18]): 56.4%; No. of killed or paralyzed (Mus musculus [19]): 28; Protected (Mus musculus [20]): 45%
C/C=C/c1cc(OC)c(OC)cc1OC.CC(C)CCC[C@@H](C)[C@H]1CC[C@H]2[C@@H]3CC=C4C[C@@H](O)CC[C@]4(C)[C@H]3CC[C@]12C [ALPHAASARONE AND CHOLESTEROL]	–	–	45.5	24.4	–	–	Total cholesterol (Rattus norvegicus [21]): 113.6 mg/kg; Triglyceride level (Rattus norvegicus [22]): 219.3
C/C=C/c1ccc(OC)c(OC)c1OC	14	0	–	–	–	–	–
C/C=C/c1c(OC)cc(OC)cc1OC	30	25	–	–	–	–	Inhibition (Homo sapiens [15]): 15.9%; Inhibition (Homo sapiens [16]): 19%; Inhibition (Homo sapiens [17]): 31%; Inhibition (Homo sapiens [18]): 7.5%; Inhibition (Homo sapiens [23]): 17.5%
C/C=C/c1c(OC)ccc(OC)c1OC.CC(C)CCC[C@@H](C)[C@H]1CC[C@H]2[C@@H]3CC=C4C[C@@H](O)CC[C@]4(C)[C@H]3CC[C@]12C	–	–	30.2	48.2	115	162	–
C/C=C/c1cc(OC)c(OC)c(OC)c1	17	19	–	–	–	–	–
C/C=C/c1cc(OC)c(OC)c(OC)c1.CC(C)CCC[C@@H](C)[C@H]1CC[C@H]2[C@@H]3CC=C4C[C@@H](O)CC[C@]4(C)[C@H]3CC[C@]12C	–	–	45.3	19.8	93.4	136	–
C/C=C/c1cc(OC)c(OC)cc1OC [TRANS-ASARONE]	10	44	–	–	–	–	Inhibition (Homo sapiens [15]): 4%; Inhibition (Homo sapiens [16]): 14.7%; Inhibition (Homo sapiens [17]): 40.3%; Inhibition (Homo sapiens [18]): 30.3%; Inhibition (Homo sapiens [23]): 47%; No. of killed or paralyzed (Mus musculus [24]): 13; Protected (Mus musculus [25]): 0%
C/C=C/c1cc(OC)cc(OC)c1OC	12	52	–	–	–	–	Inhibition (Homo sapiens [15]): 13%; Inhibition (Homo sapiens [16]): 25.4%; Inhibition (Homo sapiens [17]): 35.4%; Inhibition (Homo sapiens [18]): 38.3%; Inhibition (Homo sapiens [23]): 38.3%
C/C=C/c1ccc(OC)c(OC)c1OC.CC(C)CCC[C@@H](C)[C@H]1CC[C@H]2[C@@H]3CC=C4C[C@@H](O)CC[C@]4(C)[C@H]3CC[C@]12C	–	–	42.8	30.1	96.6	125	–
C/C=C/c1c(OC)cc(OC)cc1OC.CC(C)CCC[C@@H](C)[C@H]1CC[C@H]2[C@@H]3CC=C4C[C@@H](O)CC[C@]4(C)[C@H]3CC[C@]12C	–	–	37.9	36.9	98.1	116	–
